The source of these data is ChEMBL document CHEMBL1142954, “Metabolically stabilized benzothiazoles for imaging of amyloid plaques” (J Med Chem, 2007).

SMILES strings stand for the structures.

The Ki is a dissociation constant, usually derived from enzyme kinetics or from competition with a known ligand. High values mean lower affinity, low ones higher affinity. In general, logP refers to the decadic logarithm of the partition coefficient of the neutral form, usually between octanol and water.

Series [1] deals with Mus musculus. Kind of series: Ratio of drug uptake in iv dosed Balb/C mouse brain at 2 to 30 mins. The format is ADME, organism-based. The settings on record: in vivo. In short, it runs like this:
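Wild-type mice received the 11C-labeled tracers i.v. Brain uptake was measured as %ID/g at 2 and 30 min post-injection, and the 2 min/30 min ratio was taken. Means ± sd, n = 4-5.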

Series [2] can be described thus: Displacement of [3H]PIB from human A-beta-40 peptide. The method in brief:
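Competition binding against [3H]PIB using precipitated synthetic Aβ(1-40) peptide aggregates. Ki derived from competition data.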
A general note: Displacement assays read how much labelled ligand stays bound in the presence of the test substance.

Series [3] deals with Plasma. Kind of series: Metabolic stability in Balb/C mouse plasma assessed as radioactivity. In kind it is ADME, cell-free.
The nature of series [4]: Lipophilicity, log P of the compound. In kind it is physicochemical. The settings on record: octanol/water. The method in brief:
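Octanol–PBS partition (log Poct/PBS) measured on the N-11C-labeled radiotracers.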

Regarding `[11CH3]Nc1ccc(-c2nc3ccccc3s2)cc1F`, the Ratio in series [1] was 3.1. The compound also gave a Ki in series [2] of 6.8 nM. Moreover, in series [3], the t1/2 is on record as 8.4 min. In series [4], this compound returned a logP of 3.05.

Regarding `[11CH3]Nc1ccc(-c2nc3cc(F)ccc3s2)cc1Br`, the Ratio in series [1] is 2.5. Also, in series [2], the Ki was determined as 1.3 nM. For the same compound, the t1/2 in series [3] was 7.2 min. In series [4], this compound showed a logP of 4.18.

As to `[11CH3]Nc1ccc(-c2nc3cc(F)ccc3s2)cc1Cl`, in series [1], the Ratio came out at 9.8. The compound further had a Ki in series [2] of 3.4 nM. In addition, in series [3], the t1/2 stood at 22.1 min. Moreover, in series [4], the logP is 2.81.

As to `Cc1cc(-c2nc3cc(F)ccc3s2)ccc1N[11CH3]`, the Ratio in series [1] is 6.3. Further, the Ki in series [2] was determined as 8.4 nM. The t1/2 in series [3] is given as 14.3 min. In series [4], this compound gave a logP of 2.93.

On to `[11CH3]Nc1ccc(-c2nc3cc(F)ccc3s2)cc1`, for which the Ratio in series [1] is recorded as 2.5. In addition, in series [2], the Ki was 12.4 nM. Besides, the t1/2 in series [3] was 6.8 min. The logP in series [4] came out at 3.27.

For the compound `Cc1cc(-c2nc3ccccc3s2)ccc1N[11CH3]`, the Ratio in series [1] amounted to 2.8. Further, the Ki in series [2] is 4.4 nM. Further, the t1/2 in series [3] turned out to be 7.5 min. Moreover, the logP in series [4] came to 3.36.
